Measured values gathered from unrelated publications.
Lines come from different studies, so protocols differ.
BRAF V600E: Serine/threonine-protein kinase B-raf (BRAF, Homo sapiens, UniProt P15056, V600E)
PARP16: Protein mono-ADP-ribosyltransferase PARP16 (PARP16, Homo sapiens, UniProt Q8N5Y8)
DRD2: D(2) dopamine receptor (DRD2, Homo sapiens, UniProt P14416)
AGTR1: Type-1 angiotensin II receptor (AGTR1, Homo sapiens, UniProt P30556)
ADORA3: Adenosine receptor A3 (ADORA3, Homo sapiens, UniProt P0DMS8)
Blk: Tyrosine-protein kinase Blk (Blk, Mus musculus, UniProt P16277)

[N-]=[N+]=N[C@@H](CC(=O)NO)Cc1ccc2ccccc2c1
inhibition (Endoplasmic reticulum aminopeptidase 2 (ERAP2, Homo sapiens, UniProt Q6P179); enzyme activity, inhibitor, fluorescence; 300 µM): 24%

Cc1ccc(C(CS(=O)(=O)c2ccccc2)=NNC(N)=S)cc1
inhibition (BRAF V600E; enzyme activity, inhibitor, ATP luminescence; 1 µM): 69%

O=C1NCCCc2ccc(F)cc21
inhibition (PARP16; enzyme activity, inhibitor; 10 µM): 74%

CCOCCNC(=O)NC12CC3CC(CC(C3)C1)C2
inhibition (ephB (Mycobacterium tuberculosis, UniProt I6YC03); enzyme activity, inhibitor; 10 nM): 8.7%

COc1ccc(-c2ccc(CNCC(O)c3ccccc3)o2)cc1Cl (stereo not drawn)
inhibition (DRD2; enzyme activity, inhibitor; 10 µM): 46%

COc1cc(NC(C)=O)c(Cl)cc1C(=O)Nc1nccs1
inhibition (AGTR1; cell-free assay; 10 µM): 4.8%

CC(=O)c1nn(CC(=O)N2C[C@H](F)C[C@H]2C(=O)Nc2cccc(Br)n2)c2ccc(-c3cnc(C)nc3)cc12
inhibition (Neutrophil elastase (ELANE, Homo sapiens, UniProt P08246); enzyme activity, inhibitor; 10 µM): 0.7%

CCC(=O)c1ccc(OCC(O)CN2CCN(S(=O)(=O)N3CCCCC3)CC2)cc1 (stereo not drawn)
inhibition (DRD2; enzyme activity, inhibitor; 10 µM): 6.8%

Cc1ccc(C(CS(=O)(=O)c2ccccc2)=NNc2nc(C)c(N=Nc3ccccc3)s2)cc1
inhibition (BRAF V600E; enzyme activity, inhibitor, ATP luminescence; 10 µM): 85%

OC(CNCc1cccc(Oc2nnnn2-c2ccccc2)c1)c1ccccc1 (stereo not drawn)
inhibition (DRD2; enzyme activity, inhibitor; 10 µM): 35.6%

Cc1ccc(C(CS(=O)(=O)c2ccccc2)=NNC2=NC(=O)C(=NNc3ccccc3)S2)cc1
inhibition (BRAF V600E; enzyme activity, inhibitor, ATP luminescence; 10 µM): 89%

O=C(c1ccc(Cl)cc1)N(Cc1ccccc1)C1CCCCC1
inhibition (AGTR1; cell-free assay; 10 µM): -0.9%

CN1CCCn2c1nc1c2c(=O)n(C)c(=O)n1C
inhibition (ADORA3; ligand displacement, radioligand; 10 µM, cell membranes): 3%

CNC(=O)c1cc(Oc2ccc(NC(=O)Nc3ccc(Cl)c(C(F)(F)F)c3)cc2)ccn1
inhibition (Blk; enzyme activity, inhibitor; 10 µM): 51%

Nc1ncnc2[nH]cnc12
inhibition (ADORA3; ligand displacement, radioligand; 30 µM, cell membranes): 13%

CC(C)N1CCCn2c1nc1c2c(=O)n(C)c(=O)n1C
inhibition (ADORA3; ligand displacement, radioligand; 10 µM, cell membranes): 8%

Oc1cccc(Nc2nc(-c3ccc(F)cc3F)cs2)c1
inhibition (AGTR1; cell-free assay; 10 µM): -7.2%

O=C(CCN1CCC(O)(c2ccc(F)cc2)C1)c1ccc2c(c1)OCCO2 (stereo not drawn)
inhibition (DRD2; enzyme activity, inhibitor; 10 µM): 41.3%

CC(C)(C)c1nc(-c2cccc(NS(=O)(=O)c3c(F)cccc3F)c2F)c(-c2ccnc(N)n2)s1
inhibition (BRAF V600E; enzyme activity, inhibitor, ATP luminescence; 0.1 µM): 58%

O=C1N=C(N2CCCCN2)S/C1=C\c1ccc(F)cc1O
inhibition (ADORA3; ligand displacement, radioligand; 10 µM): 27%

CCCCN1CCCn2c1nc1c2c(=O)n(C)c(=O)n1C
inhibition (ADORA3; ligand displacement, radioligand; 10 µM, cell membranes): 12%

O=C1C2CCCN2C(=O)N1CCCCN1CCN(c2cccc(C(F)(F)F)c2)CC1 (stereo not drawn)
inhibition (DRD2; enzyme activity, inhibitor; 10 µM): 10%

Cn1cnc(Br)c1C1=CN(c2ncnc3[nH]cnc23)CCS1
inhibition (Serine/threonine-protein kinase Nek5 (NEK5, Homo sapiens, UniProt Q6P3R8); enzyme activity, inhibitor, radiometric; 2 µM): 90.4%

COc1ccc2c(c1)C(=O)N(CCCN1CCN(c3ccccc3OC)CC1)C2
inhibition (DRD2; ligand displacement, radioligand; 10 µM): 85%

Cc1ccc(C(C)C)c(OCC(O)CN2CCN(c3ccccc3F)CC2)c1 (stereo not drawn)
inhibition (DRD2; enzyme activity, inhibitor; 10 µM): 32.3%

CCCCCC(C)N1CCCn2c1nc1c2c(=O)n(C)c(=O)n1C (stereo not drawn)
inhibition (ADORA3; ligand displacement, radioligand; 10 µM, cell membranes): 32%

CC(=O)N[C@H]1CSSC[C@@H](C(=O)N[C@H](Cc2c[nH]c3ccccc23)C(N)=O)NC(=O)[C@@H](Cc2ccccc2)NC(=O)[C@H](CCCNC(=N)N)NC1=O
inhibition (Melanocortin receptor 3 (MC3R, Homo sapiens, UniProt P41968); ligand displacement, radioligand; 10 µM, 40 min): 35%

COc1cc2c3c(c1OC)-c1cc4c(cc1CC3N(C)CC2)OCO4 (racemic)
inhibition (5-hydroxytryptamine receptor 1E (HTR1E, Homo sapiens, UniProt P28566); ligand displacement, radioligand; 10 µM): 62%

O=C(c1ccc(F)cc1)N(Cc1ccccc1)C1CCCCC1
inhibition (Neuropeptide Y receptor type 1 (NPY1R, Homo sapiens, UniProt P25929); cell-free assay; 10 µM): -9%

O=C1NCCCc2c(O)cccc21
inhibition (PARP16; enzyme activity, inhibitor; 10 µM): 0%

Cc1ccc(Nc2nccc(N(C)c3ccc4c(C)n(C)nc4c3)n2)cc1S(N)(=O)=O
inhibition (Dual specificity mitogen-activated protein kinase kinase 4 (Map2k4, Mus musculus, UniProt P47809); enzyme activity, inhibitor; 10 µM): 63%

Cc1ccc(C(CS(=O)(=O)c2ccccc2)=NNC2=NC(=O)C(=NNc3ccc([N+](=O)[O-])cc3)S2)cc1
inhibition (BRAF V600E; enzyme activity, inhibitor, ATP luminescence; 1 µM): 72%

CCCCn1c(=O)c2[nH]c(C34CC5CC(CC3C5)C4)nc2n(CCCO)c1=O
inhibition (ADORA3; ligand displacement, radioligand; 10 µM, cell membranes): 39%

CN(C)C1CCN(CC#Cc2nn(C3CCCC3)c3nc(NCc4ccccc4)ncc23)C1 (stereo not drawn)
inhibition (Ephrin type-B receptor 2 (EPHB2, Homo sapiens, UniProt P29323); enzyme activity, inhibitor, FRET; 10 µM): 31%

COCCOc1ccc(N2CCN(CCn3ncc4c3nc(N)n3nc(-c5ccco5)nc43)CC2)cc1
inhibition (ADORA3; ligand displacement, radioligand; 10 µM, cell membranes): 35%

Cc1ccc(N=Nc2sc(NN=C(CS(=O)(=O)c3ccccc3)c3ccc(C)cc3)nc2C)cc1
inhibition (BRAF V600E; enzyme activity, inhibitor, ATP luminescence; 1 µM): 73%

CCN(CC)CCNC(=O)c1c(C)[nH]c(/C=C2\C(=O)Nc3ccc(F)cc32)c1C
inhibition (Blk; enzyme activity, inhibitor; 10 µM): 83%

CNCc1ccc(-c2cc(-c3nc(-c4ccc(S(=O)(=O)C(C)C)cc4)cnc3N)on2)cc1
inhibition (Blk; enzyme activity, inhibitor; 0.4 µM): 2%

CS(=O)(=O)Nc1cccc(-c2csc(NC(=O)CSc3nc4nccnc4c(=O)n3CCc3ccccc3)n2)c1
inhibition (Phosphatidylinositol 4-kinase type 2-alpha (PI4K2A, Homo sapiens, UniProt Q9BTU6); enzyme activity, inhibitor; 10 µM): 0%

COc1ccccc1N1CCN(CC(O)Cn2cnc3c2c(=O)n(C)c(=O)n3C)CC1 (stereo not drawn)
inhibition (DRD2; enzyme activity, inhibitor; 10 µM): 2.6%

O=C(Nc1ccc(S(=O)(=O)N2CCC(Cl)CC2)cc1)c1ccc([N+](=O)[O-])o1
inhibition (ADORA3; ligand displacement, radioligand; 10 µM): 6%

CCC(C)N1CCCn2c1nc1c2c(=O)n(C)c(=O)n1C (stereo not drawn)
inhibition (ADORA3; ligand displacement, radioligand; 10 µM, cell membranes): 14%

Cc1ccc(C(CS(=O)(=O)c2ccccc2)=NN=C2N=C(c3ccc(Br)cc3)CS2)cc1
inhibition (BRAF V600E; enzyme activity, inhibitor, ATP luminescence; 10 nM): 43%

C=CCN1CCCn2c1nc1c2c(=O)n(C)c(=O)n1C
inhibition (ADORA3; ligand displacement, radioligand; 10 µM, cell membranes): 17%

CC(O)c1ccc(-c2ccc(CNCCc3c[nH]c4ccccc34)o2)cc1 (stereo not drawn)
inhibition (DRD2; enzyme activity, inhibitor; 10 µM): 36.8%
